Laboratory results reported in ChEMBL document CHEMBL4411326 (J Med Chem, 2019).
The source made the active and inactive calls. The calls are words filed in the database; no cut-off is given here.

How the values were obtained:
[1] = target: Neuronal acetylcholine receptor subunit alpha-7 (Rattus norvegicus) (UniProt Q05941); test: Displacement of [3H]-methyllycaconitine from alpha7* nAChR in rat brain P2 membranes at 1 uM after 2.5 hrs by liquid scintillation spectrometry relative to control; format: cell membranes
Neuronal acetylcholine receptor subunit alpha-7 (Rattus norvegicus), sequence (Q05941 whole entry): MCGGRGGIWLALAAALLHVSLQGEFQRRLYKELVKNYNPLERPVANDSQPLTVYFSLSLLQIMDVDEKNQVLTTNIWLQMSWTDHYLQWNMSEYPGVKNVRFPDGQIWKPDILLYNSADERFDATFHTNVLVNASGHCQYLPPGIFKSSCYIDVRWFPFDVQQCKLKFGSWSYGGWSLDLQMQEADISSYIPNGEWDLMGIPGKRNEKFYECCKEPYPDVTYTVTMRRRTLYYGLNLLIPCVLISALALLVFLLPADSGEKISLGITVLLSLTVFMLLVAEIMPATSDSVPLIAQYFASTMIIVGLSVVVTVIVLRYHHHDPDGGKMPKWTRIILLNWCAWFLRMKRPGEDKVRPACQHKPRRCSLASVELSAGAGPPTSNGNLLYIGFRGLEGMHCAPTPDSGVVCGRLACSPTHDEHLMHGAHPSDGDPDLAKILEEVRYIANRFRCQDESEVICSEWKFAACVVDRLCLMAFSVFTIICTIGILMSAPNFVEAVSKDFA
Summary of the method: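 [3H]-Methyllycaconitine binding on rat brain minus cortex, striatum and cerebellum […]. Percent inhibition measured at 1 μM compound. Four independent experiments in duplicate.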

[2] = target: T1, Neuronal acetylcholine receptor subunit alpha-7 (Rattus norvegicus, UniProt Q05941); test: Displacement of [3H]-methyllycaconitine from alpha7* nAChR in rat brain P2 membranes after 2.5 hrs by liquid scintillation spectrometry; format: cell membranes
T1 sequence (Q05941 whole entry): as above

[3] = Displacement of [3H]-cytisine from alpha4beta2* nAChR in Wistar rat cerebral cortex membranes after 75 mins; format: cell membranes
[4] = (§1) Agonist activity at nAChR in human SH-SY5Y cells assessed as increase in intracellular Ca2+ levels measured every 2 secs for 3 mins by Fluo4AM-fluorescent dye based assay; format: cell-based; conditions: 0.05 h
Summary of the method: (§2)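 SH-SY5Y cells (native nAChRs) in DMEM/F12 with 10% FBS were plated at 5000-10000 cells/well and grown 48-72 h. Cells were loaded with Fluo-4 AM (1.824 μM) and probenecid (1.25 mM). Compound was added just before reading; fluorescence at ex/em 485/535 nm. Mean ± SEM of three independent experiments, each with 5-6 measurements.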

[5] = target: Neuronal acetylcholine receptor subunit alpha-7 (Homo sapiens, UniProt P36544); test: Agonist activity at human alpha7 nAChR expressed in mouse Neuro2a cells co-expressing chaperone NACHO assessed as increase in intracellular Ca2+ levels in presence of PNU120596 by calcium flux assay; format: cell-based
Neuronal acetylcholine receptor subunit alpha-7 (Homo sapiens, UniProt P36544), sequence (P36544 whole entry): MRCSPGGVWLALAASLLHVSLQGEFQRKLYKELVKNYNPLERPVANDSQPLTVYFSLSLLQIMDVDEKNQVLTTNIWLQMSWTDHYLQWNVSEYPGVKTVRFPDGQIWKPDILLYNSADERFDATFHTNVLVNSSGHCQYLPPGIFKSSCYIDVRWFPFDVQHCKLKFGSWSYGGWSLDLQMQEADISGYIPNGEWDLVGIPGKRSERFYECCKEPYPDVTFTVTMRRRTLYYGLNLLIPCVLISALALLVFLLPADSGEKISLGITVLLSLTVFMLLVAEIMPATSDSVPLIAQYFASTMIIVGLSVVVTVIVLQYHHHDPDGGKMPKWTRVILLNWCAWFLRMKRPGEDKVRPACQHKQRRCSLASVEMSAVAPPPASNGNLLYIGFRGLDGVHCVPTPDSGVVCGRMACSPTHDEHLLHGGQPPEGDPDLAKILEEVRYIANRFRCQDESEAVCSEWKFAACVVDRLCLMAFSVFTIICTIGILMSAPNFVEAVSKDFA

[6] = target: T1, Neuronal acetylcholine receptor subunit alpha-7; test: Agonist activity at rat alpha7 nAChR expressed in Xenopus laevis oocytes after 4 to 5 days at -60 mV holding potential by […] assay; format: cell-based
Summary of the method: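 Two-electrode voltage clamp on defolliculated stage V-VI Xenopus laevis oocytes (collagenase 2 mg/mL, 2 h, 21-24 °C, Ca2+-free Barth's, pH 7.6). Oocytes were injected with 9.2 ng cRNA of human α3+β2 (1:1) or rat α7 plus chaperone NACHO (2:1). Agonist applications were separated by 5 min washout in normal frog Ringer's.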

Rattus norvegicus = organism: Rattus norvegicus; test: Selectivity ratio of Ki for alpha7* nAChR in rat brain P2 membranes to Ki for alpha4beta2* nAChR in Wistar rat cerebral cortex membranes; format: cell membranes
SH-SY5Y = test: as §1; format: cell-based; summary of the method: as §2

Row | Structure (SMILES) | inhibition [1] [%] | Ki [2] [nM] | Ki [3] [nM] | EC50 [4] [nM] | EC50 [5] [nM] | EC50 [6] [nM] | Ratio Ki (Rattus norvegicus) | Activity (SH-SY5Y)
1 | CN(C)[C@@H]1[C@H]2CC[C@H](C2)[C@H]1c1ccc(Cl)nc1 | 18 | > 1000 | 294 | – | – | – | – | –
2 | N[C@@H]1[C@@H]2CC[C@@H](C2)[C@H]1c1ccc(Cl)nc1 | – | 10.5 | 1.31 | 220 | 24 | 2710 | – | –
3 | CN1CCC[C@H]1c1cccnc1 [NICOTINE] | – | – | 2.31 | 22500 | – | – | – | –
4 | N[C@@H]1[C@H]2CC[C@H](C2)[C@H]1c1cccnc1 | 30 | > 1000 | 166 | – | – | – | – | –
5 | CN[C@@H]1[C@@H]2CC[C@@H](C2)[C@H]1c1ccc(Cl)nc1 | – | 116 | 3.12 | – | – | – | 37 | –
6 | N[C@@H]1[C@H]2CC[C@H](C2)[C@H]1c1ccc(Cl)nc1 | – | 227 | 28 | – | – | – | – | –
7 | CN(C)[C@@H]1[C@@H]2CC[C@@H](C2)[C@H]1c1cccnc1 | 8 | > 1000 | 59 | – | – | – | > 17 | –
8 | CN[C@@H]1[C@H]2CC[C@H](C2)[C@H]1c1cccnc1 | 15 | > 1000 | 206 | – | – | – | – | –
9 | CN(C)[C@@H]1[C@H]2CC[C@H](C2)[C@H]1c1cccnc1 | 6 | > 1000 | 554 | – | – | – | > 2 | –
10 | N[C@@H]1[C@@H]2CC[C@@H](C2)[C@H]1c1cccnc1 | – | 46 | 2.11 | 1920 | 48 | 5980 | – | –
11 | CN[C@@H]1[C@@H]2CC[C@@H](C2)[C@H]1c1cccnc1 | – | 352 | 10.2 | – | 2290 | > 10000 | – | inactive
12 | CN(C)[C@@H]1[C@@H]2CC[C@@H](C2)[C@H]1c1ccc(Cl)nc1 | 33 | > 1000 | 43 | – | 6450 | > 10000 | – | inactive
